Key:
Format in all cases: functional
SF-268 = experiment: Growth inhibition of human SF268 cells at 10 uM after 48 hrs by coulter counting; details: SF-268, 48 h, read-out: GI
In short: (§1)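 Single-dose primary screen across the full NCI 60-cell-line panel. Stocks were made in DMSO and diluted in PBS to a final DMSO below 1%. Cultures at 6 × 10⁴ cells/ml were run in duplicate wells alongside PBS/DMSO vehicle controls at 37 °C in humidified 5% CO₂. Data were expressed as percent growth of treated cells.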

[1] = Growth inhibition of human NCI-322M cells at 10 uM after 48 hrs by coulter counting; details: read-out: GI; in short: as §1
OVCAR-4 = experiment: Growth inhibition of human OVCAR4 cells at 10 uM after 48 hrs by coulter counting; details: OVCAR-4, 48 h, read-out: GI; in short: as §1
NCI-H23 = experiment: Growth inhibition of human NCI-H23 cells at 10 uM after 48 hrs by coulter counting; details: NCI-H23, 48 h, read-out: GI; in short: as §1
UACC-257 = experiment: Growth inhibition of human UACC257 cells at 10 uM after 48 hrs by coulter counting; details: UACC-257, 48 h, read-out: GI
In short: (§2)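 Single-dose screen in the NCI 60 human tumor cell line panel (nine subpanels). Compounds dissolved in DMSO and diluted in phosphate buffered saline, keeping final DMSO below 1%. Added in duplicate wells to cells at 6 × 10⁴ cells/ml. Controls held PBS and DMSO at matching dilutions. Incubated at 37 °C, humidified, 5% CO₂. Reported as percent growth of treated cells.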

A549 = experiment: Growth inhibition of human A549 cells at 10 uM after 48 hrs by coulter counting; details: A549, 48 h, read-out: GI; in short: as §1
NCI/ADR-RES = experiment: Growth inhibition of human NCI/ADR-RES cells at 10 uM after 48 hrs by coulter counting; details: read-out: GI; in short: as §1
ACHN = experiment: Growth inhibition of human ACHN cells at 10 uM after 48 hrs by coulter counting; details: read-out: GI; in short: as §1
BT-549 = experiment: Growth inhibition of human BT549 cells at 10 uM after 48 hrs by coulter counting; details: BT-549, 48 h, read-out: GI; in short: as §1
HL-60(TB) = experiment: Growth inhibition of human HL-60(TB) cells at 10 uM after 48 hrs by coulter counting; details: HL-60, 48 h, read-out: GI
In short: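 Test compound was dissolved in DMSO and diluted in phosphate-buffered saline to a final DMSO level below 1%. Dilutions were plated in duplicate with cell culture at 6 × 10⁴ cells/ml. Vehicle controls held PBS and DMSO at matching dilutions. Incubation was at 37 °C, humidified, under 5% CO₂. Data were reported as percent growth of treated cells.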

SF-539 = experiment: Growth inhibition of human SF539 cells at 10 uM after 48 hrs by coulter counting; details: SF-539, 48 h, read-out: GI; in short: as §1
HOP-62 = experiment: Growth inhibition of human HOP62 cells at 10 uM after 48 hrs by coulter counting; details: HOP-62, 48 h, read-out: GI; in short: as §1
RPMI-8226 = experiment: Growth inhibition of human RPMI8226 cells at 10 uM after 48 hrs by coulter counting; details: RPMI-8226, 48 h, read-out: GI; in short: as §1
SK-MEL-28 = experiment: Growth inhibition of human SK-MEL-28 cells at 10 uM after 48 hrs by coulter counting; details: SK-MEL-28, 48 h, read-out: GI; in short: as §1
SK-MEL-5 = experiment: Growth inhibition of human SK-MEL-5 cells at 10 uM after 48 hrs by coulter counting; details: SK-MEL-5, 48 h, read-out: GI; in short: as §1
CCRF-CEM = experiment: Growth inhibition of human CCRF-CEM cells at 10 uM after 48 hrs by coulter counting; details: read-out: GI; in short: as §1
SNB-75 = experiment: Growth inhibition of human SNB75 cells at 10 uM after 48 hrs by coulter counting; details: SNB-75, 48 h, read-out: GI; in short: as §1
K562 = experiment: Growth inhibition of human K562 cells at 10 uM after 48 hrs by coulter counting; details: K562, 48 h, read-out: GI; in short: as §1
EKVX = experiment: Growth inhibition of human EKVX cells at 10 uM after 48 hrs by coulter counting; details: read-out: GI; in short: as §1
NCI-H522 = experiment: Growth inhibition of human NCI-H522 cells at 10 uM after 48 hrs by coulter counting; details: NCI-H522, 48 h, read-out: GI; in short: as §1
NCI-H460 = experiment: Growth inhibition of human NCI-H460 cells at 10 uM after 48 hrs by coulter counting; details: NCI-H460, 48 h, read-out: GI; in short: as §1
U-251 = experiment: Growth inhibition of human U251 cells at 10 uM after 48 hrs by coulter counting; details: U-251, 48 h, read-out: GI; in short: as §2
NCI-H226 = experiment: Growth inhibition of human NCI-H226 cells at 10 uM after 48 hrs by coulter counting; details: NCI-H226, 48 h, read-out: GI; in short: as §1
A498 = experiment: Growth inhibition of human A498 cells at 10 uM after 48 hrs by coulter counting; details: A498, 48 h, read-out: GI; in short: as §1
CAKI-1 = experiment: Growth inhibition of human Caki1 cells at 10 uM after 48 hrs by coulter counting; details: CAKI-1, 48 h, read-out: GI; in short: as §1
SK-MEL-2 = experiment: Growth inhibition of human SK-MEL-2 cells at 10 uM after 48 hrs by coulter counting; details: SK-MEL-2, 48 h, read-out: GI; in short: as §1
MOLT-4 = experiment: Growth inhibition of human MOLT4 cells at 10 uM after 48 hrs by coulter counting; details: MOLT-4, 48 h, read-out: GI; in short: as §1
HCC 2998 = experiment: Growth inhibition of human HCC2998 cells at 10 uM after 48 hrs by coulter counting; details: HCC 2998, 48 h, read-out: GI; in short: as §1
KM12 = experiment: Growth inhibition of human KM12 cells at 10 uM after 48 hrs by coulter counting; details: KM12, 48 h, read-out: GI; in short: as §1
LOX IMVI = experiment: Growth inhibition of human LOXIMVI cells at 10 uM after 48 hrs by coulter counting; details: read-out: GI; in short: as §1
MDA-MB-435 = experiment: Growth inhibition of human MDA-MB-435 cells at 10 uM after 48 hrs by coulter counting; details: MDA-MB-435, 48 h, read-out: GI; in short: as §1
IGROV-1 = experiment: Growth inhibition of human IGROV1 cells at 10 uM after 48 hrs by coulter counting; details: IGROV-1, 48 h, read-out: GI; in short: as §1
T47D = experiment: Growth inhibition of human T47D cells at 10 uM after 48 hrs by coulter counting; details: read-out: GI; in short: as §2
HCT-116 = experiment: Growth inhibition of human HCT116 cells at 10 uM after 48 hrs by coulter counting; details: HCT-116, 48 h, read-out: GI; in short: as §1
SNB-19 = experiment: Growth inhibition of human SNB19 cells at 10 uM after 48 hrs by coulter counting; details: SNB-19, 48 h, read-out: GI; in short: as §1
UO-31 = experiment: Growth inhibition of human UO31 cells at 10 uM after 48 hrs by coulter counting; details: UO-31, 48 h, read-out: GI; in short: as §2
MCF7 = experiment: Growth inhibition of human MCF7 cells at 10 uM after 48 hrs by coulter counting; details: MCF7, 48 h, read-out: GI; in short: as §1
DU-145 = experiment: Growth inhibition of human DU145 cells at 10 uM after 48 hrs by coulter counting; details: DU-145, 48 h, read-out: GI; in short: as §1
SF-295 = experiment: Growth inhibition of human SF295 cells at 10 uM after 48 hrs by coulter counting; details: SF-295, 48 h, read-out: GI; in short: as §1
UACC-62 = experiment: Growth inhibition of human UACC62 cells at 10 uM after 48 hrs by coulter counting; details: UACC-62, 48 h, read-out: GI; in short: as §2
M14 = experiment: Growth inhibition of human M14 cells at 10 uM after 48 hrs by coulter counting; details: M14, 48 h, read-out: GI; in short: as §1
HT-29 = experiment: Growth inhibition of human HT-29 cells at 10 uM after 48 hrs by coulter counting; details: HT-29, 48 h, read-out: GI; in short: as §1

Measured: inhibition of growth at 10 µM

COc1ccc(/C=C2\CCCC3=C2N=C2SC=C(C)N2C3c2ccc(OC)cc2)cc1 (stereo not drawn)
36%: A498
13.5%: RPMI-8226
12.5%: CAKI-1
23.3%: UO-31
> 10%: all other assays above

COc1ccc(/C=C2\CCCC3=C2N=C2SC=C(C)N2C3c2ccc(OC)c(OC)c2)cc1OC (stereo not drawn)
11.4%: EKVX
10.5%: NCI-H226
not listed: HOP-62
> 10%: all other assays above

Source: ChEMBL document CHEMBL1926614, “Substituted thiazoles V. synthesis and antitumor activity of novel thiazolo[2,3-b]quinazoline and pyrido[4,3-d]thiazolo[3,2-a]pyrimidine analogues” (2012)
